We go through 44 compounds from ChEMBL document CHEMBL1138825, “N-phenylphenylglycines as novel corticotropin releasing factor receptor antagonists” (J Med Chem, 2004).

5-hydroxytryptamine receptor 2A, sequence (P28223 whole entry): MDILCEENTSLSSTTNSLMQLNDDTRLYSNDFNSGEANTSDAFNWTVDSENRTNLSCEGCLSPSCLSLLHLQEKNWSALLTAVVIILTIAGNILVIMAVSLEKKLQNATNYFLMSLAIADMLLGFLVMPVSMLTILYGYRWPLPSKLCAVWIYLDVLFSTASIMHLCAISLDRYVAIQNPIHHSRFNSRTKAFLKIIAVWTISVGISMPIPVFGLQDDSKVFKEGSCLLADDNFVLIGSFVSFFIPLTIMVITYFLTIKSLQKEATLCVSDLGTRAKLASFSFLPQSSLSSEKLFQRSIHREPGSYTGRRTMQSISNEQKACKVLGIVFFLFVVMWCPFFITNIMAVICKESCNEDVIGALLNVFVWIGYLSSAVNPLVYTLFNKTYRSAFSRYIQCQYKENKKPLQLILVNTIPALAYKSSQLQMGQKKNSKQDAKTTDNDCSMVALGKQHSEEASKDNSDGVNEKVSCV

For one data set, the target named is T1, Corticotropin-releasing factor receptor 1 (Homo sapiens, UniProt P34998).
T1 sequence (P34998 whole entry): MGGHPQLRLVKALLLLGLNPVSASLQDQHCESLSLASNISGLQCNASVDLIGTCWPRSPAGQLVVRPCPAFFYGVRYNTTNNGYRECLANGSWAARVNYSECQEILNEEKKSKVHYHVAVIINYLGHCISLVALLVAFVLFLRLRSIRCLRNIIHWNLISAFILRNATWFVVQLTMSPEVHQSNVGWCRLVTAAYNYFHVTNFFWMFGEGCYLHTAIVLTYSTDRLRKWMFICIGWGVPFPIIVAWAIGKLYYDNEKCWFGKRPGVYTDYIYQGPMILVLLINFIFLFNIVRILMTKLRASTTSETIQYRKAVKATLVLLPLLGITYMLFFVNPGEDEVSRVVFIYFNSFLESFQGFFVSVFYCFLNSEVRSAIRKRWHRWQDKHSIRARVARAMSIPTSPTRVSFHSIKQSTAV
Description: Binding affinity towards human corticotropin releasing factor (h-CRF1) receptor.
Details: not given
A digest of the protocol:
(§1)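 Ki values were measured in duplicate. If the duplicate Ki values differed by more than 15%, further duplicate runs were done until this criterion was met, and the determinations were averaged. Mean Ki is reported where there was more than one determination. Internal control compounds were run on every plate.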
For `COc1cccc(OC)c1C(Nc1ccc(C)cc1Cl)C(=O)CCc1ccncc1` (stereo not given), the Ki is > 10000 nM. On to `Cc1ccc(NC(C(=O)CCc2ccccn2)c2ccccc2Br)c(Cl)c1` (stereo not given), for which the Ki is > 10000 nM. Same read-out and setting: next, `O=C(CCc1ccncc1)C(Nc1ccccc1Cl)c1ccccc1Br` (stereo not given): 7330 nM; `Cc1ccc(NC(C(=O)Cc2ccncc2)c2ccccc2Br)c(Cl)c1` (stereo not given): > 10000 nM. On the same count and under the same terms, next, `COc1ccc(C(Nc2ccc(C)cc2Cl)C(=O)CCc2ccncc2)c(OC)c1` (stereo not given): > 10000 nM; `Cc1ccc(NC(C(=O)CCc2ccncc2)c2ccccc2C(C)C)c(Cl)c1` (stereo not given): 3300 nM. `Cc1ccc(NC(C(=O)CCc2ccncc2)c2ccc(Cl)cc2)c(Cl)c1` (stereo not given): the Ki is > 10000 nM. For the compound `Cc1ccccc1C(Nc1ccc(Cl)cc1Cl)C(=O)c1cccc(O)c1` (stereo not given), the Ki is > 10000 nM. Still for that read-out and setting: then `Cc1ccccc1C(Nc1ccc(Cl)cc1Cl)C(=O)CCc1ccncc1` (stereo not given), with 370 nM. In turn, `COc1ccc(C(=O)C(Nc2ccc(Cl)cc2Cl)c2ccccc2C)cc1O` (stereo not given) returned a Ki of 387 nM. On the same count and under the same terms, then `CCc1ccccc1C(Nc1ccc(Cl)cc1Cl)C(=O)CCc1ccncc1` (stereo not given), with 330 nM; and `Cc1ccc(C(Nc2ccc(C)cc2Cl)C(=O)CCc2ccncc2)cc1` (stereo not given), with > 10000 nM.

As for `COc1ccccc1C(Nc1ccc(C)cc1Cl)C(=O)CCc1ccncc1` (stereo not given), the Ki is > 10000 nM. The same measure, in the same setting: next, `Cc1ccc(NC(C(=O)CCc2ccncc2)c2cccc(Cl)c2)c(Cl)c1` (stereo not given): > 5000 nM; `Cc1ccccc1C(Nc1ccc(Cl)cc1C(F)(F)F)C(=O)CCc1ccncc1` (stereo not given): 469 nM. Same read-out and setting: next, `COc1ccc(C(=O)C(Nc2ccc(Cl)cc2Cl)c2ccccc2C)cc1OC` (stereo not given): > 10000 nM; `Cc1ccc(NC(C(=O)CCc2ccncc2)c2ccccc2)c(Cl)c1` (stereo not given): > 10000 nM; `COc1ccc(OC)c(C(Nc2ccc(C)cc2Cl)C(=O)CCc2ccncc2)c1` (stereo not given): > 10000 nM.

`Cc1cccc(C)c1C(Nc1ccc(Cl)cc1Cl)C(=O)CCc1ccncc1` (stereo not given) came in with a Ki of 338 nM. Still for that read-out and setting: next, `Cc1ccc(NC(C(=O)CCc2cnc[nH]2)c2ccccc2Br)c(Cl)c1` (stereo not given): > 10000 nM. Consider `CN(c1ccccc1Cl)C(C(=O)CCc1ccncc1)c1ccccc1Br` (stereo not given), for which the Ki is > 10000 nM. On the same count and under the same terms, then `Cc1ccc(NC(C(=O)CCc2ccncc2)c2ccccc2C)c(F)c1` (stereo not given), with 439 nM; and `Cc1ccc(NC(C(=O)CCc2ccncc2)c2ccccc2C)c(C(F)(F)F)c1` (stereo not given), with 641 nM. Still for that read-out and setting: next, `Cc1ccc(NC(C(=O)CCc2cccnc2)c2ccccc2Br)c(Cl)c1` (stereo not given): > 10000 nM; `Cc1ccc(N[C@@H](C(=O)CCc2ccncc2)c2ccccc2C)c(Cl)c1`: 244 nM; `Cc1cc(F)ccc1C(Nc1ccc(Cl)cc1Cl)C(=O)CCc1ccncc1` (stereo not given): 512 nM.

`Cc1ccccc1[C@@H](Nc1ccc(Cl)cc1Cl)C(=O)CCc1ccncc1` yielded a Ki of 154 nM.

On to `Cc1ccc(NC(C(=O)CCc2ccncc2)c2ccccc2C)c(Cl)c1` (stereo not given), for which the Ki stood at 922 nM.

With `COc1cccc(C(Nc2ccc(C)cc2Cl)C(=O)CCc2ccncc2)c1` (stereo not given), the Ki is > 10000 nM. Turning to `Cc1ccc(NC(C(=O)CCc2ccc(F)cc2)c2ccccc2Br)c(Cl)c1` (stereo not given), the Ki was > 10000 nM.

Consider `Cc1cccc(C(Nc2ccc(C)cc2Cl)C(=O)CCc2ccncc2)c1` (stereo not given), for which the Ki is > 10000 nM. `O=C(CCc1ccncc1)C(Nc1ccc(Cl)cc1Cl)c1ccccc1C(F)(F)F` (stereo not given) registered a Ki of 1000 nM.

On to `Cc1ccc(NC(C(=O)CCc2ccccc2)c2ccccc2Br)c(Cl)c1` (stereo not given), for which the Ki is > 10000 nM. Still for that read-out and setting: next, `O=C(CCc1ccncc1)C(Nc1ccc(Cl)cc1Cl)c1ccccc1Br` (stereo not given): 204 nM; `Cc1ccccc1[C@H](Nc1ccc(Cl)cc1Cl)C(=O)CCc1ccncc1`: 3180 nM; `CC(=O)Nc1cccc(C(=O)C(Nc2ccc(Cl)cc2Cl)c2ccccc2Br)c1` (stereo not given): 514 nM. For `COc1ccc(C(=O)C(Nc2ccc(C)cc2Cl)c2ccccc2Br)cc1O` (stereo not given), the Ki stood at 1070 nM. On the same count and under the same terms, then `C=Cc1ccccc1C(Nc1ccc(C)cc1Cl)C(=O)CCc1ccncc1` (stereo in doubt; 4), with 752 nM. On the same count and under the same terms, next, `C=Cc1ccccc1C(Nc1ccc(C)cc1Cl)C(=O)CCc1ccncc1` (stereo in doubt; 32): 752 nM.

The target of a further data set is 5-hydroxytryptamine receptor 6 (Homo sapiens, UniProt P50406). Description: Binding affinity of compound towards serotonin 5-hydroxytryptamine 6 receptor; inactive at 10 uM.
5-hydroxytryptamine receptor 6, sequence (P50406 whole entry): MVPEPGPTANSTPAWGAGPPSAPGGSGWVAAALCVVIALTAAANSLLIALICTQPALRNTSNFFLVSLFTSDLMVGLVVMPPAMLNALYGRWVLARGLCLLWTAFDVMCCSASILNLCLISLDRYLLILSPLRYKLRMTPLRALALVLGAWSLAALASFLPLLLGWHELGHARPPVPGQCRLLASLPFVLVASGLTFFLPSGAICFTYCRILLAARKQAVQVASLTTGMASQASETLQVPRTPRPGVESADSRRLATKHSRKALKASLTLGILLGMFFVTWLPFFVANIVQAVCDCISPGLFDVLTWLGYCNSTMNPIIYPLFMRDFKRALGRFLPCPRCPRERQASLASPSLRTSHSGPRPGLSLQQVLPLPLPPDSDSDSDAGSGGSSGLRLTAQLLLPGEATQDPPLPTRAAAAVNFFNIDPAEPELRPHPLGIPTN
Details: not given
Take `Cc1ccccc1[C@@H](Nc1ccc(Cl)cc1Cl)C(=O)CCc1ccncc1`: the Ki result is given as “Not Active”.

For a further data set, the target named is T1, Corticotropin-releasing factor receptor 1. Nature of the data set: Binding affinity of compound towards human corticotropin releasing factor (h-CRF1) receptor; inactive.
Details: not given
A digest of the protocol:
as §1
As to `Cc1ccc(N[C@H](C(=O)CCc2ccncc2)c2ccccc2C)c(Cl)c1`, the inhibitory constant (Ki) result is listed as “Not Active”.

System in the next data set: not listed separately
Nature of the data set: Compound was evaluated for half-life period.
Details: not given
It is filed as ADME. The gist of the method: (§2)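 Cassette dosing in beagle dogs (n = 2 per route), with each compound given alongside seven others. Oral dose was 1 mg/kg, with sampling at 0, 0.5, 1, 2, 4, 6, 8 and 24 h. Plasma drug levels were measured by LC/MS/MS.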
Turning to `Cc1ccccc1[C@@H](Nc1ccc(Cl)cc1Cl)C(=O)CCc1ccncc1`, the half-life was 1.7 h.

A further data set concerns the target T2, 5-hydroxytryptamine receptor 1A (Homo sapiens, UniProt P08908).
T2 sequence (P08908 whole entry): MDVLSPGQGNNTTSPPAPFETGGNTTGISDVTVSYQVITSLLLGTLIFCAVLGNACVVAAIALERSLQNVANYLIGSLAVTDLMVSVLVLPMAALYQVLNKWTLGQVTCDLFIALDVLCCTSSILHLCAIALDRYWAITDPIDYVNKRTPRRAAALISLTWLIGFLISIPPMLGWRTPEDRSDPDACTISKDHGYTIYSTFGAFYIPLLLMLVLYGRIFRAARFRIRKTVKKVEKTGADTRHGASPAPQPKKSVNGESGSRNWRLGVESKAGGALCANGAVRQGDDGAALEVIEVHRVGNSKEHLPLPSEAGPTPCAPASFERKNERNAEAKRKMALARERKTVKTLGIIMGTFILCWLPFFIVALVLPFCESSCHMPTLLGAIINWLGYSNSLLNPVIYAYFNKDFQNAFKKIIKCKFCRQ
Description: Binding affinity of compound towards serotonin 5-hydroxytryptamine 1A receptor; inactive at 10 uM.
Details: not given
Turning to `Cc1ccccc1[C@@H](Nc1ccc(Cl)cc1Cl)C(=O)CCc1ccncc1`, the Ki result is on record as “Not Active”.

The target in the next data set is T1, Corticotropin-releasing factor receptor 1. Nature of the data set: Binding affinity of compound towards human corticotropin releasing factor (h-CRF1) receptor showed a 2-fold activity in racemic mixture; inactive.
Details: not given
The gist of the method:
as §1
As to `Cc1ccc(N[C@H](C(=O)CCc2ccncc2)c2ccccc2Br)c(Cl)c1`, the inhibitory constant (Ki) result was “Not Active”.

The target is the same in another data set. Description: Binding affinity of compound towards human corticotropin releasing factor (h-CRF1) receptor showed a 2-fold activity in racemic mixture.
Details: not given
A digest of the protocol: as §1
In the case of `Cc1ccc(N[C@@H](C(=O)CCc2ccncc2)c2ccccc2Br)c(Cl)c1`, the Ki was 546 nM.

System in the next data set: not listed separately
Nature of the data set: Compound was evaluated for total body clearance. Type of data set: ADME. Conditions: read-out: Activity (converted).
In the case of `Cc1ccccc1[C@@H](Nc1ccc(Cl)cc1Cl)C(=O)CCc1ccncc1`, the clearance is 21.7 mL/min/kg.

System in a further data set: not listed separately
Description: Compound was evaluated for oral bioavailability. It is filed as ADME, organism-based. To be noted: in vivo, read-out: Bioavailabiility. A digest of the protocol: as §2
`Cc1ccccc1[C@@H](Nc1ccc(Cl)cc1Cl)C(=O)CCc1ccncc1`: the bioavailability was found to be 7%.

In another data set the target is T3, Corticotropin-releasing factor receptor 2 (Homo sapiens, UniProt Q13324).
T3 sequence (Q13324 whole entry): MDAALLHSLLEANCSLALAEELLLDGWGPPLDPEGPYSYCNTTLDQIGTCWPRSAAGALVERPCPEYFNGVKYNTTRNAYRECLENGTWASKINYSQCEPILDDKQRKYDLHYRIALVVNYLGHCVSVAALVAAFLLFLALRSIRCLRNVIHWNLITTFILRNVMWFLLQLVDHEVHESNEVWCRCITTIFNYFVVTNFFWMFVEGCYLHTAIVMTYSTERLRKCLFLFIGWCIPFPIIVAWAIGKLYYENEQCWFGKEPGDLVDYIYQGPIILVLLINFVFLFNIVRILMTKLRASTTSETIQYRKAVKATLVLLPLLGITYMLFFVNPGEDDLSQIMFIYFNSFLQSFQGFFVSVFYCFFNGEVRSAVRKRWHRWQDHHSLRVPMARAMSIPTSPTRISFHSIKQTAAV
Nature of the data set: Binding affinity of compound towards human Corticotropin releasing factor receptor 2; inactive at 10 uM.
Details: not given
Regarding `Cc1ccc(NC(C(=O)CCc2ccncc2)c2ccccc2Br)c(Cl)c1` (stereo not given), the Ki result was “Not Active”.

System in a further data set: not listed separately
Description: Compound was evaluated for volume of distribution at steady state. It is filed as ADME. To be noted: read-out: Activity.
Consider `Cc1ccccc1[C@@H](Nc1ccc(Cl)cc1Cl)C(=O)CCc1ccncc1`, for which the Vd is 1.8 L/kg.

The next data set deals with 5-hydroxytryptamine receptor 1D (Homo sapiens, UniProt P28221). Description: Binding affinity of compound towards serotonin 5-hydroxytryptamine 1D receptor; inactive at 10 uM.
5-hydroxytryptamine receptor 1D, sequence (P28221 whole entry): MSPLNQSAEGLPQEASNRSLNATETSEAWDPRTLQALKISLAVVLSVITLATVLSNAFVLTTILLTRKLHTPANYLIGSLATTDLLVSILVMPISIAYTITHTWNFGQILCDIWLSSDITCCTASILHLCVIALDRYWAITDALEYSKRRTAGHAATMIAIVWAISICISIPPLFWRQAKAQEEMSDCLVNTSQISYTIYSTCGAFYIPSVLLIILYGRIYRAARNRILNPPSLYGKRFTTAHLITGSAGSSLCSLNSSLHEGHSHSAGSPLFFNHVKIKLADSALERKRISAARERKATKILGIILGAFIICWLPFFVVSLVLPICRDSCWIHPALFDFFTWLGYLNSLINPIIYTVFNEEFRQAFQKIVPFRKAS
Details: not given
`Cc1ccccc1[C@@H](Nc1ccc(Cl)cc1Cl)C(=O)CCc1ccncc1`: the Ki result was “Not Active”.

The next data set has as its target 5-hydroxytryptamine receptor 2A (Homo sapiens, UniProt P28223). Description: Binding affinity of compound towards serotonin 5-hydroxytryptamine 2A receptor; inactive at 10 uM.
Details: not given
Regarding `Cc1ccccc1[C@@H](Nc1ccc(Cl)cc1Cl)C(=O)CCc1ccncc1`, the Ki result is reported as “Not Active”.

The target of another data set is 5-hydroxytryptamine receptor 1B (Homo sapiens, UniProt P28222). Description: Binding affinity of compound towards serotonin 5-hydroxytryptamine 1B receptor; inactive at 10 uM.
5-hydroxytryptamine receptor 1B, sequence (P28222 whole entry): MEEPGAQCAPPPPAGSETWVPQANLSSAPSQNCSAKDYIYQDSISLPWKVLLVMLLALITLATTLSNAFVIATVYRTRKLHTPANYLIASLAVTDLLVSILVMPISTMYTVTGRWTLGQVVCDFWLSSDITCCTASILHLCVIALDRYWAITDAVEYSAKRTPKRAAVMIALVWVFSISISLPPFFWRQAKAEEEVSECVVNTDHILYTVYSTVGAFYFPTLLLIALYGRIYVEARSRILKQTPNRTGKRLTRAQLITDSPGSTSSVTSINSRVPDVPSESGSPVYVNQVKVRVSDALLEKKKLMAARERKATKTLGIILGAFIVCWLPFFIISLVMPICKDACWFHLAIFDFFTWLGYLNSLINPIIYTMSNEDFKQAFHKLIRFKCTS
Details: not given
For `Cc1ccccc1[C@@H](Nc1ccc(Cl)cc1Cl)C(=O)CCc1ccncc1`, the Ki result is given as “Not Active”.

The target of a further data set is T1, Corticotropin-releasing factor receptor 1. Description: Binding affinity of compound towards human Corticotropin releasing factor receptor 1.
Details: not given
As for `Cc1ccc(NC(C(=O)CCc2ccncc2)c2ccccc2F)c(Cl)c1` (stereo not given), the Ki was > 10000 nM. Same read-out and setting: next, `Cc1ccc(NC(C(=O)CCc2ccncc2)c2ccccc2Br)c(Cl)c1` (stereo not given): 1040 nM.

The next data set deals with 5-hydroxytryptamine receptor 7 (Homo sapiens, UniProt P34969). Description: Binding affinity of compound towards serotonin 5-hydroxytryptamine 7 receptor; inactive at 10 uM.
5-hydroxytryptamine receptor 7, sequence (P34969 whole entry): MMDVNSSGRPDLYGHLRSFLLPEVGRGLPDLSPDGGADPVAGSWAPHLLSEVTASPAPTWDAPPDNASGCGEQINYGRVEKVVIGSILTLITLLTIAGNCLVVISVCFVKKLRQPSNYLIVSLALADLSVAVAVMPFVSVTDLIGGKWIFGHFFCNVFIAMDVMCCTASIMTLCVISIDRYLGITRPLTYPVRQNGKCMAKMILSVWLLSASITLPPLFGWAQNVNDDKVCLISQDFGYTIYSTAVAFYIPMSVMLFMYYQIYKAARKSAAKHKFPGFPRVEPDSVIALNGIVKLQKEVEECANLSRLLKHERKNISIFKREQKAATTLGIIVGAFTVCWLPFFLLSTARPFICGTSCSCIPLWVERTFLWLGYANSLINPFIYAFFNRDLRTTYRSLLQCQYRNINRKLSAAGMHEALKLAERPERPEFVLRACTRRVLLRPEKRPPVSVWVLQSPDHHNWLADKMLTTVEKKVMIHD
Details: not given
For `Cc1ccccc1[C@@H](Nc1ccc(Cl)cc1Cl)C(=O)CCc1ccncc1`, the Ki entry was “Not Active”.

Usually Ki stands for a measure of affinity in units of concentration, obtained from inhibition or displacement. A word on the half-life: it is how long it takes for the measured level to halve.
